{
  "source": "ChEMBL document CHEMBL1142492",
  "about": "(J Med Chem, 2008)",
  "key": {"[1]": {"biological_target": "Pyroglutamylated RF-amide peptide receptor (Homo sapiens) (UniProt Q96P65)", "sequence (Q96P65 whole entry)": "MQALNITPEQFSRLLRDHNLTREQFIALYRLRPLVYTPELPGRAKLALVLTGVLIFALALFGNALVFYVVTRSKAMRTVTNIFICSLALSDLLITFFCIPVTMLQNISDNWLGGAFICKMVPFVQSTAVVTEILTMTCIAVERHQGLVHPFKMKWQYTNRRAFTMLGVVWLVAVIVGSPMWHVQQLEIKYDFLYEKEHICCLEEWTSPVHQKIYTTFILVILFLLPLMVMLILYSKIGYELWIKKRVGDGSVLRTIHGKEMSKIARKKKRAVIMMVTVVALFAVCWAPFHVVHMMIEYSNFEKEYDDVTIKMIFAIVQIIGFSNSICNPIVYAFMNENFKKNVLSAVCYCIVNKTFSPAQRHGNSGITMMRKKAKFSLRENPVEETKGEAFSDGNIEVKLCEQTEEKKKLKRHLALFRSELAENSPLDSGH", "assay": "Inhibition of human GPR103 at 3 uM", "outline": "(§1)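 Counter-screen binding/enzyme panel at single 3 μM, n=2; results as percent inhibition. Species per target as listed (rat NMDA, GABAA sites; human receptors, transporters; rabbit ACE).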"}, "[2]": {"biological_target": "Serine/threonine-protein kinase D2 (Homo sapiens) (UniProt Q9BZL6)", "assay": "Inhibition of PRKD2 at 3 uM"}, "Rattus norvegicus [3]": {"species_on_record": "Rattus norvegicus", "conditions": "3 uM"}, "[4]": {"biological_target": "Citron Rho-interacting kinase (Homo sapiens) (UniProt O14578)", "assay": "Inhibition of CIT at 3 uM"}, "[5]": {"biological_target": "Alpha-2A adrenergic receptor (Homo sapiens) (UniProt P08913)", "assay": "Inhibition of human adrenergic alpha2A receptor at 3 uM"}, "[6]": {"system": "Phosphatidylinositol 4,5-bisphosphate 3-kinase catalytic subunit alpha isoform (Homo sapiens), P42336 [E545K]", "assay": "Inhibition of PIK3CA E545K mutant at 3 uM"}, "[7]": {"biological_target": "Serine/threonine-protein kinase BRSK1 (Homo sapiens) (UniProt Q8TDC3)", "assay": "Inhibition of BRSK1 at 3 uM"}, "[8]": {"biological_target": "Proto-oncogene tyrosine-protein kinase Src (Homo sapiens) (UniProt P12931)", "assay": "Inhibition of SRC at 3 uM"}, "[9]": {"biological_target": "Activin receptor type-1 (Homo sapiens) (UniProt Q04771)", "assay": "Inhibition of ACVR1 at 3 uM"}, "[10]": {"biological_target": "Cyclin-dependent kinase 18 (Homo sapiens) (UniProt Q07002)", "assay": "Inhibition of PCTK3 at 3 uM"}, "[11]": {"biological_target": "Serine/threonine-protein kinase ULK1 (Homo sapiens) (UniProt O75385)", "assay": "Inhibition of ULK1 at 3 uM"}, "[12]": {"biological_target": "Serine/threonine-protein kinase MRCK alpha (Homo sapiens) (UniProt Q5VT25)", "conditions": "3 uM"}, "CYP2D6": {"biological_target": "CYP2D6 (Homo sapiens, UniProt P10635)", "sequence (P10635 whole entry)": "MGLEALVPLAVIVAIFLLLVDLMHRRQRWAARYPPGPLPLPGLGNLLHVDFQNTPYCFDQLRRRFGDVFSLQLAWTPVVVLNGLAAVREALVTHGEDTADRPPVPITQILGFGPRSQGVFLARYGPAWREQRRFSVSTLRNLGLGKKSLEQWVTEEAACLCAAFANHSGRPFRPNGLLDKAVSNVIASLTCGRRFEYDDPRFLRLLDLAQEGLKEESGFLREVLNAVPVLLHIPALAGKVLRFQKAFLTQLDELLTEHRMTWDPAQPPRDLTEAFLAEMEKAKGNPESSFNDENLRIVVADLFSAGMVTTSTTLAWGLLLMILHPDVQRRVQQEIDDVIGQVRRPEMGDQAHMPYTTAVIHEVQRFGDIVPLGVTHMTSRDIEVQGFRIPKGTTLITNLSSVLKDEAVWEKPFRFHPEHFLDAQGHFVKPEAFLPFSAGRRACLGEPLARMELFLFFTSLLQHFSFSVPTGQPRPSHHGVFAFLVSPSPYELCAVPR", "assay": "Inhibition of human CYP2D6 at 10 uM", "assay_type": "ADME"}, "[13]": {"biological_target": "Epidermal growth factor receptor (Homo sapiens) (UniProt P04626+P00533+Q15303+P21860)", "assay": "Inhibition of EGFR L747-S752del,P753S mutant at 3 uM", "assay_type": "protein assay"}, "[14]": {"biological_target": "5'-AMP-activated protein kinase catalytic subunit alpha-1 (Homo sapiens) (UniProt Q13131)", "assay": "Inhibition of AMPKalpha1 at 3 uM"}, "[15]": {"biological_target": "Serine/threonine-protein kinase BRSK2 (Homo sapiens) (UniProt Q8IWQ3)", "assay": "Inhibition of BRSK2 at 3 uM"}, "[16]": {"biological_target": "Serine/threonine-protein kinase PLK1 (Homo sapiens) (UniProt P53350)", "assay": "Inhibition of PLK1 at 3 uM"}, "[17]": {"biological_target": "Myosin light chain kinase, smooth muscle (Homo sapiens) (UniProt Q15746)", "sequence (Q15746 whole entry)": "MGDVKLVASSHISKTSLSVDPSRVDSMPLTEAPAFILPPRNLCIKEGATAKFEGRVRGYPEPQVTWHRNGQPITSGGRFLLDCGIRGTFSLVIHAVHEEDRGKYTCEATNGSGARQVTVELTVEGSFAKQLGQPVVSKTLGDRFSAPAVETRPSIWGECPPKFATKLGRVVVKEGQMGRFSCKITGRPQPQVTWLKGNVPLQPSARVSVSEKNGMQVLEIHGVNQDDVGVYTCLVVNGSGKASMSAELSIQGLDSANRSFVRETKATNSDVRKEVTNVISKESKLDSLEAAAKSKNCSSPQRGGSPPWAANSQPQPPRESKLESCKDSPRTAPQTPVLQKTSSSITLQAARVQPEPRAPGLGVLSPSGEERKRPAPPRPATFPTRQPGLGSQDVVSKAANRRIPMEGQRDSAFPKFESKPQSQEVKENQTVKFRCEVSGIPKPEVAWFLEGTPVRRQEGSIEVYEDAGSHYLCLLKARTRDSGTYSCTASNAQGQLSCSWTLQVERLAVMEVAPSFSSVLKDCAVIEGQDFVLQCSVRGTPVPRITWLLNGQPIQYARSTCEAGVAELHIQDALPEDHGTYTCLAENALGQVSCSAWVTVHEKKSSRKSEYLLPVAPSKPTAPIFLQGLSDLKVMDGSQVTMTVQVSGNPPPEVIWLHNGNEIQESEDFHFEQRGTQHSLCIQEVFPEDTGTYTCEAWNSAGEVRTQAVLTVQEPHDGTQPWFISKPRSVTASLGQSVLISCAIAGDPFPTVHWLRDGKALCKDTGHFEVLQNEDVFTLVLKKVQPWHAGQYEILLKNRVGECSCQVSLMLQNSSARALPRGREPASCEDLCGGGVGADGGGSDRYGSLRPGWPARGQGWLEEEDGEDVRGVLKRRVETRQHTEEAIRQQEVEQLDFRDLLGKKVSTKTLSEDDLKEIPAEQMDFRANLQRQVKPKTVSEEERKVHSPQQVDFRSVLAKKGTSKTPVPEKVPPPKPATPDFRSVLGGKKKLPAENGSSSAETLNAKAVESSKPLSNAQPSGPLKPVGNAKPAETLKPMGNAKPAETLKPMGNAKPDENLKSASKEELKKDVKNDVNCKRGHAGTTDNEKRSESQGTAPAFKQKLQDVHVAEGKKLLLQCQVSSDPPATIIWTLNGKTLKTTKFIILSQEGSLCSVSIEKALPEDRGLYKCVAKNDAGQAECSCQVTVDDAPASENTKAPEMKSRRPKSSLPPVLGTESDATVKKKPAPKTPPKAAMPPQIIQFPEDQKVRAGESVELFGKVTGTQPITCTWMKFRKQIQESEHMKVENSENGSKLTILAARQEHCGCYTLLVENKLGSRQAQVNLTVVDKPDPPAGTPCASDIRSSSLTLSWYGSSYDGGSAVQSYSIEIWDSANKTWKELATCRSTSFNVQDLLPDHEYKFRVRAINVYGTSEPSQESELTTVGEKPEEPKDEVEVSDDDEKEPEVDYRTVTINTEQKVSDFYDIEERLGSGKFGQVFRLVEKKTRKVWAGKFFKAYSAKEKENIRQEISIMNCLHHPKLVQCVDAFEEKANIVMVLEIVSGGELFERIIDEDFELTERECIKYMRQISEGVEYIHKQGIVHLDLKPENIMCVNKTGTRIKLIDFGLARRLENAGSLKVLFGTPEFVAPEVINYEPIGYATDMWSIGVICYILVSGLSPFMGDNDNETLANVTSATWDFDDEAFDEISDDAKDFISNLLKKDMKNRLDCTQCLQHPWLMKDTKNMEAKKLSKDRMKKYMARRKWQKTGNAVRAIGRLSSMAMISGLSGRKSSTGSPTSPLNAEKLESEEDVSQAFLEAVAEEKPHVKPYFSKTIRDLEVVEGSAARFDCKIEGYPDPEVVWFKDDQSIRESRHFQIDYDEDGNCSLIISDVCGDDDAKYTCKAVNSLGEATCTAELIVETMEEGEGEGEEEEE", "assay": "Inhibition of MYLK at 3 uM"}, "[18]": {"biological_target": "Casein kinase I isoform gamma-2 (Homo sapiens) (UniProt P78368)", "sequence (P78368 whole entry, looked up, canonical isoform)": "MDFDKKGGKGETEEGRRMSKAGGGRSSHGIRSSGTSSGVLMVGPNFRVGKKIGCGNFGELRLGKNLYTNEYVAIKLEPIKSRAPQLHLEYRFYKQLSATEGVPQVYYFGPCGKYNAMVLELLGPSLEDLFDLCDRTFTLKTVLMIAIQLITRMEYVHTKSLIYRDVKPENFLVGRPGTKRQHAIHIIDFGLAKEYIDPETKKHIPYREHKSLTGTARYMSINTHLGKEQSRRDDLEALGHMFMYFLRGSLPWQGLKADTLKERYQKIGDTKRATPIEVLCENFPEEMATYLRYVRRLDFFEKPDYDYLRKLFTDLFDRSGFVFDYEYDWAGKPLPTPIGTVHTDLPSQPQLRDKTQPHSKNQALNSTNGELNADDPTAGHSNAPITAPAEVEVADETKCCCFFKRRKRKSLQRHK", "assay": "Inhibition of CSNK1G2 at 3 uM"}, "[19]": {"biological_target": "Phosphatidylinositol 4-phosphate 5-kinase type-1 alpha (Homo sapiens) (UniProt Q99755)", "assay": "Inhibition of PIP5K1A at 3 uM"}, "[20]": {"biological_target": "Epidermal growth factor receptor (Homo sapiens) (UniProt P00533)", "assay": "Inhibition of EGFR at 3 uM", "outline": "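Single-concentration kinase panel scoring: each value is the percentage of enzyme activity remaining relative to a DMSO-only control. An activity statistically indistinct from DMSO control was scored \"no hit\".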"}, "[21]": {"biological_target": "MAP/microtubule affinity-regulating kinase 3 (Homo sapiens) (UniProt P27448)", "assay": "Inhibition of MARK3 at 3 uM"}, "[22]": {"biological_target": "Type-1 angiotensin II receptor (Homo sapiens) (UniProt P30556)", "sequence (P30556 whole entry)": "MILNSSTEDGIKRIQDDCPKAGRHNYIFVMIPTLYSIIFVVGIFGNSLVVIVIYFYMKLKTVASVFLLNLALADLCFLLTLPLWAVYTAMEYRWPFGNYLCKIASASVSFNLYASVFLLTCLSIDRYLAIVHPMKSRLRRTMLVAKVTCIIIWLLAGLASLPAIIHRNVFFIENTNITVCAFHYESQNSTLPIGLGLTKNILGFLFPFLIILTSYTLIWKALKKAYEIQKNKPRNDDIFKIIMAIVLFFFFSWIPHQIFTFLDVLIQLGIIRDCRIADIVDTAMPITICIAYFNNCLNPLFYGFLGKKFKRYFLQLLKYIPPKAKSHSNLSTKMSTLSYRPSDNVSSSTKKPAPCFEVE", "assay": "Inhibition of human AT1 receptor at 3 uM", "outline": "as §1"}, "[23]": {"system": "Tyrosine-protein kinase ABL1 (Homo sapiens), P00519 [H396P]", "assay": "Inhibition of ABL1 H396P mutant at 3 uM"}, "[24]": {"biological_target": "cGMP-dependent protein kinase 2 (Homo sapiens) (UniProt Q13237)", "sequence (Q13237 whole entry)": "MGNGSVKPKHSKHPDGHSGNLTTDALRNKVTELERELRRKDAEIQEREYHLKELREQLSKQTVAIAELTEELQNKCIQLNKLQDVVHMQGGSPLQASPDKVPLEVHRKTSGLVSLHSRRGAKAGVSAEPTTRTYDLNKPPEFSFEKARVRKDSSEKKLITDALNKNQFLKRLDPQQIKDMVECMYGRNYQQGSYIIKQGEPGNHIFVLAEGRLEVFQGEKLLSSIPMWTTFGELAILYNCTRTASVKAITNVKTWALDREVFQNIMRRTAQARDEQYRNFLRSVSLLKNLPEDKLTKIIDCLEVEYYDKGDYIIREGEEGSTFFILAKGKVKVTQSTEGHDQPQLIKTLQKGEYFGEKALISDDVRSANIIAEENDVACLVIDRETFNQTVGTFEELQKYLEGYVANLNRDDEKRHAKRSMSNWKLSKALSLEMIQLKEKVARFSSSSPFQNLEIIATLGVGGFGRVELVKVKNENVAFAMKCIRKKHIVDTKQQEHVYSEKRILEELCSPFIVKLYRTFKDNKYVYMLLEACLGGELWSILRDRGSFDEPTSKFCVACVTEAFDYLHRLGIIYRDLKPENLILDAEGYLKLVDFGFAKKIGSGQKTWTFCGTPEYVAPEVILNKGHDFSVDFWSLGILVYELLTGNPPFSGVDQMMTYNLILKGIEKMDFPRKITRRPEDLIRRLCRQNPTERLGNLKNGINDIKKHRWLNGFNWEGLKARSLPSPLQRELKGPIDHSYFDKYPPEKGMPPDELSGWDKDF", "assay": "Inhibition of PRKG2 at 3 uM"}, "[25]": {"biological_target": "Mast/stem cell growth factor receptor Kit (Homo sapiens) (UniProt P10721)", "assay": "Inhibition of KIT at 3 uM"}, "[26]": {"biological_target": "Serine/threonine-protein kinase PLK4 (Homo sapiens) (UniProt O00444)", "assay": "Inhibition of PLK4 at 3 uM"}, "[27]": {"biological_target": "Serine/threonine-protein kinase ULK3 (Homo sapiens) (UniProt Q6PHR2)", "assay": "Inhibition of ULK3 at 3 uM"}, "Rattus norvegicus [28]": {"species_on_record": "Rattus norvegicus", "conditions": "3 uM", "remark": "listed apart in the source"}, "[29]": {"biological_target": "Bone morphogenetic protein receptor type-1B (Homo sapiens) (UniProt O00238)", "assay": "Inhibition of BMPR1B at 3 uM"}, "[30]": {"biological_target": "TGF-beta receptor type-1 (Homo sapiens) (UniProt P36897)", "assay": "Inhibition of TGFBR1 at 3 uM"}, "[31]": {"biological_target": "Casein kinase I isoform gamma-1 (Homo sapiens) (UniProt Q9HCP0)", "assay": "Inhibition of CSNK1G1 at 3 uM"}, "[32]": {"biological_target": "Glutamate NMDA receptor (Rattus norvegicus) (UniProt P35439+Q00959+Q00960+Q00961+Q62645+Q8VHN2+Q9R1M7)", "assay": "Displacement of glycine from rat NMDA receptor at 3 uM", "assay_type": "protein-complex assay", "outline": "as §1"}, "[33]": {"biological_target": "LIM domain kinase 2 (Homo sapiens) (UniProt P53671)", "sequence (P53671 whole entry, looked up, the tested form may be a part)": "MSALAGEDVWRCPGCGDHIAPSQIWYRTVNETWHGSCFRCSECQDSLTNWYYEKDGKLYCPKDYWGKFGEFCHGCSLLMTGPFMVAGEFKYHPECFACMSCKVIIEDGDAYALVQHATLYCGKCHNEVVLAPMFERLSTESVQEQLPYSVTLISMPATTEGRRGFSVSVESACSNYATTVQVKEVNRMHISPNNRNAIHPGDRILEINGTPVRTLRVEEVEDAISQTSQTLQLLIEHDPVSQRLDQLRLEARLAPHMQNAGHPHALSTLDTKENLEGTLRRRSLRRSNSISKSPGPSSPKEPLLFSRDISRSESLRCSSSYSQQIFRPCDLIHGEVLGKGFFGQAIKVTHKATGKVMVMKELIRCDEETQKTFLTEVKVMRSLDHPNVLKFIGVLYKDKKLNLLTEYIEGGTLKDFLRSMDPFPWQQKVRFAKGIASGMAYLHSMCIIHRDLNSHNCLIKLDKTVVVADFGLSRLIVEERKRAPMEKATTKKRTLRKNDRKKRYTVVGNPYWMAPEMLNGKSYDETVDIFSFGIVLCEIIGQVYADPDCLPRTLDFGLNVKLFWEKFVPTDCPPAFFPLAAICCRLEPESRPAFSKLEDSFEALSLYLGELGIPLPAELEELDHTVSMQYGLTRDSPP", "assay": "Inhibition of LIMK2 at 3 uM"}, "CYP1A2": {"biological_target": "T1, CYP1A2 (Homo sapiens, UniProt P05177)", "T1 sequence (P05177 whole entry)": "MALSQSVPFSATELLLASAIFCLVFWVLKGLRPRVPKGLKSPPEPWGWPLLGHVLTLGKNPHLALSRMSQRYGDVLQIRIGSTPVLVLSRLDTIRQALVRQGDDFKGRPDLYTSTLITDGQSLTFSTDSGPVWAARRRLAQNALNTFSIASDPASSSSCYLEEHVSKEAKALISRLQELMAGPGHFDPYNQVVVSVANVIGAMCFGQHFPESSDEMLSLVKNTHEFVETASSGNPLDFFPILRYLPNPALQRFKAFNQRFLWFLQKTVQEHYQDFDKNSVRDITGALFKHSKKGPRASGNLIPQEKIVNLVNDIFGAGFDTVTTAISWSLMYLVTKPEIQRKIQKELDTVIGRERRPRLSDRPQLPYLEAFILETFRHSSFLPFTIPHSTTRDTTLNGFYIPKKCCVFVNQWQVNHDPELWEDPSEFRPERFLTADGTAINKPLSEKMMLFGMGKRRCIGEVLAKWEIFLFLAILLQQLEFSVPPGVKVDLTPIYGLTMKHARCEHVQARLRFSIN", "assay": "Inhibition of human CYP1A2 at 10 uM", "assay_type": "ADME"}, "[34]": {"biological_target": "Tyrosine-protein kinase TXK (Homo sapiens) (UniProt P42681)", "assay": "Inhibition of TXK at 3 uM"}, "[35]": {"biological_target": "Tyrosine-protein kinase Srms (Homo sapiens) (UniProt Q9H3Y6)", "assay": "Inhibition of SRMS at 3 uM"}},
  "data": [
    {"molecule": "CN(C)CCOc1cc(-c2cn[nH]c2)ccc1NC(=O)C1COc2ccccc2O1", "note": "(configuration not stated) [SR-3677]", "values": [
      {"measurement": "inhibition", "setting": "[1]", "value": 25, "unit": "%"},
      {"measurement": "inhibition", "setting": "[2]", "value": "< 10", "unit": "%"},
      {"measurement": "inhibition", "setting": "Rattus norvegicus [3]", "value": -4, "unit": "%"},
      {"measurement": "inhibition", "setting": "[4]", "value": "< 10", "unit": "%"},
      {"measurement": "inhibition", "setting": "[5]", "value": 76, "unit": "%"},
      {"measurement": "inhibition", "setting": "[6]", "value": "< 10", "unit": "%"},
      {"measurement": "inhibition", "setting": "[7]", "value": "< 10", "unit": "%"},
      {"measurement": "inhibition", "setting": "[8]", "value": "< 10", "unit": "%"},
      {"measurement": "inhibition", "setting": "[9]", "value": "< 10", "unit": "%"},
      {"measurement": "inhibition", "setting": "[10]", "value": "< 10", "unit": "%"},
      {"measurement": "inhibition", "setting": "[11]", "value": "< 10", "unit": "%"},
      {"measurement": "inhibition", "setting": "[12]", "value": "< 10", "unit": "%"},
      {"measurement": "inhibition at 10 µM", "setting": "CYP2D6", "value": 75, "unit": "%"},
      {"measurement": "inhibition", "setting": "[13]", "value": "< 10", "unit": "%"},
      {"measurement": "inhibition", "setting": "[14]", "value": "< 10", "unit": "%"},
      {"measurement": "inhibition", "setting": "[15]", "value": "< 10", "unit": "%"},
      {"measurement": "inhibition", "setting": "[16]", "value": "< 10", "unit": "%"},
      {"measurement": "inhibition", "setting": "[17]", "value": "< 10", "unit": "%"},
      {"measurement": "inhibition", "setting": "[18]", "value": "< 10", "unit": "%"},
      {"measurement": "inhibition", "setting": "[19]", "value": "< 10", "unit": "%"},
      {"measurement": "inhibition", "setting": "[20]", "value": "< 10", "unit": "%"},
      {"measurement": "inhibition", "setting": "[21]", "value": "< 10", "unit": "%"},
      {"measurement": "inhibition", "setting": "[22]", "value": -1, "unit": "%"},
      {"measurement": "inhibition", "setting": "[23]", "value": "< 10", "unit": "%"},
      {"measurement": "inhibition", "setting": "[24]", "value": "< 10", "unit": "%"},
      {"measurement": "inhibition", "setting": "[25]", "value": "< 10", "unit": "%"},
      {"measurement": "inhibition", "setting": "[26]", "value": "< 10", "unit": "%"},
      {"measurement": "inhibition", "setting": "[27]", "value": "< 10", "unit": "%"},
      {"measurement": "inhibition", "setting": "Rattus norvegicus [28]", "value": 0, "unit": "%"},
      {"measurement": "inhibition", "setting": "[29]", "value": "< 10", "unit": "%"},
      {"measurement": "inhibition", "setting": "[30]", "value": "< 10", "unit": "%"},
      {"measurement": "inhibition", "setting": "[31]", "value": "< 10", "unit": "%"},
      {"measurement": "inhibition", "setting": "[32]", "value": -10, "unit": "%"},
      {"measurement": "inhibition", "setting": "[33]", "value": "< 10", "unit": "%"},
      {"measurement": "inhibition at 10 µM", "setting": "CYP1A2", "value": 46, "unit": "%"},
      {"measurement": "inhibition", "setting": "[34]", "value": "< 10", "unit": "%"},
      {"measurement": "inhibition", "setting": "[35]", "value": "< 10", "unit": "%"}
    ]}
  ]
}
